Experimental data as given in PMC5167571 (Molecular pharmaceutics, 2015).
Starred links: 1 amine or outer side, 2 acyl side, 3 side chain; linkers in the order of their positions; H or OH if unused. Non-standard residues stand in square brackets, D forms with d. Residues, ends and D or L forms follow the SMILES beside them. *: point of attachment. DOTA = O=C(O)CN1CCN(CC(=O)O)CCN(CC(=O)*)CCN(CC(=O)O)CC1; Acryloyl(3-(3-pyridyl),E) = O=C(/C=C/c1cccnc1)*; X1 = O=C(Cc1ccc(N[*:1])cc1)[*:2]; Aad = N[C@@H](CCCC(=O)O)C(=O)O; NH(2-Me-phenyl) = Cc1ccccc1N*; PEG4 = NCCOCCOCCOCCOCCC(=O)O; Ac6c = NC1(C(=O)O)CCCCC1; CO = O=C([*:1])[*:2]

How the values were obtained:
VLA-4 (integrin α4β1) = VLA-4 (integrin α4β1) (Mus musculus, UniProt P09055+Q00651); test: Competitive binding assay with ^64Cu-NODAGA-PEG4-LLP2A in B16F10 melanoma cells; conditions: VLA-4, B16F10 cells; Ki of Ga conjugate vs Kd of Lu conjugate
Sequence of VLA-4 (integrin α4β1) (Q00651 41-1039): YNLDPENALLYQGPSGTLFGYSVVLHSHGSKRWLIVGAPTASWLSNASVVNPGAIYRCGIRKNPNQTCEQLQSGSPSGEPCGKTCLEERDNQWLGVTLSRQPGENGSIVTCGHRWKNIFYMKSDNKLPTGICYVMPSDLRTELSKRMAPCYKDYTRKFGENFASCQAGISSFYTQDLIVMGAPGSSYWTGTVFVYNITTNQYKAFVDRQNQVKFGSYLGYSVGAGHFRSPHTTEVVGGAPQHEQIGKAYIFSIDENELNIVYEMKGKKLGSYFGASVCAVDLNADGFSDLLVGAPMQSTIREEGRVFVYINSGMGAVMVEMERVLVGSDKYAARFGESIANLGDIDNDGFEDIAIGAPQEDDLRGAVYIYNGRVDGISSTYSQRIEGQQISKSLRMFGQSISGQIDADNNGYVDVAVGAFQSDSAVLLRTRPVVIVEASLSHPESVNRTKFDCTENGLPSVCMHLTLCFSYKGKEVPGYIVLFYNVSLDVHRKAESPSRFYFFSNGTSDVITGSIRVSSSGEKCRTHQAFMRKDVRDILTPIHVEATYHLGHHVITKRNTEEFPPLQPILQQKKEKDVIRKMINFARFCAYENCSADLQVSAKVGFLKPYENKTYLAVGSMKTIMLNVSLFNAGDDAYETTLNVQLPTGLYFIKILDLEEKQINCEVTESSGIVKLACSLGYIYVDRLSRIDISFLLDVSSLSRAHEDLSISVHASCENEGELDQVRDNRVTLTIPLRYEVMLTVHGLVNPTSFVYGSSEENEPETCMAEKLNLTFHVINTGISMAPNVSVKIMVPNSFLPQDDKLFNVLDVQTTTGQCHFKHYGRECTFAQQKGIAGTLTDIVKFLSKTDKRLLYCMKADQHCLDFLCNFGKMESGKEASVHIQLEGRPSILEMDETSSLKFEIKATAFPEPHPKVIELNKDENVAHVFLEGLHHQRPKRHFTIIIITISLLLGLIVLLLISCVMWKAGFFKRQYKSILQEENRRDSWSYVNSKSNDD
Sequence of VLA-4 (integrin α4β1) (P09055 21-798): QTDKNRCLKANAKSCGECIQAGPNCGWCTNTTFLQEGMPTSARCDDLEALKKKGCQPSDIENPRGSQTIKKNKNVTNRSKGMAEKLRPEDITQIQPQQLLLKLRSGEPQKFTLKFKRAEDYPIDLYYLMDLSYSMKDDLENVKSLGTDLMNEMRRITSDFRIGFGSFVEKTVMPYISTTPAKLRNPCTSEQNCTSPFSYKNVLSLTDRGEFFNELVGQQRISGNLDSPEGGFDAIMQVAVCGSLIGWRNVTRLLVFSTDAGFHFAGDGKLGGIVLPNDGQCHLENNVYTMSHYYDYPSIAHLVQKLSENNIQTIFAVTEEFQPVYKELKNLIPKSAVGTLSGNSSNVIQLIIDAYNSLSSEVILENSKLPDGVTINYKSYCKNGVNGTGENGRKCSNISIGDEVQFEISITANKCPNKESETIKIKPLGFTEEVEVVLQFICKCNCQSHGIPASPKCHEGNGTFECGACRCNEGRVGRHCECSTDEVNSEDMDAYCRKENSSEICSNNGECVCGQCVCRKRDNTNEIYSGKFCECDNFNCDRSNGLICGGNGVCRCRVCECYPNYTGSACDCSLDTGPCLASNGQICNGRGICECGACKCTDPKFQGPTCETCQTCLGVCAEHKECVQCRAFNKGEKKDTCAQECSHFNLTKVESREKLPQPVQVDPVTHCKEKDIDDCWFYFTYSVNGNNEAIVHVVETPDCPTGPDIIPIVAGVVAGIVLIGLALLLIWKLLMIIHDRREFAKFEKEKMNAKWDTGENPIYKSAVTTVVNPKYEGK
Summary of the method: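 Both assays used B16F10 cells (10⁵/well, seeded 24 h earlier) in HBSS/0.1% BSA/1 mM Mn²⁺ on ice. […] Kd: ¹⁷⁷Lu conjugate (0.2–40 nM), 2 h, n = 3, with nonspecific binding from a 15 μg LLP2A-PEG₄ block. Cell-bound counts were normalized to BCA protein and fitted for Kd and Ki.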

[1] = test system: B16F10 tumor-bearing C57BL/6 mice; test: Biodistribution of ^68Ga-DOTA-PEG4-LLP2A; type: in vivo, mouse; conditions: 360-fold excess of LLP2A-PEG4 (100 μg), 1 h
Summary of the method: (§1)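 Mice bearing s.c. right-shoulder B16F10 tumors (10⁶ cells in PBS) received the ⁶⁸Ga tracer i.v. (5.55 MBq, 277 ng), n = 4 per group. They were sacrificed at 1 h. A blocking group received tracer premixed with 100 μg LLP2A-PEG₄. Tissues and tumor were weighed and γ-counted, and decay-corrected %ID/g was calculated against a standard. Data are mean ± SD.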

[2] = Biodistribution of ^68Ga-DOTA-PEG4-LLP2A; type: in vivo, mouse; conditions: C57BL/6, mouse, iv, 5.55 MBq, total radioactivity
Summary of the method: as §1

B16F10 cells = test: Internalization assay; type: cell-based, mouse; conditions: 37 °C; for Internalized agent: 12 ng/well, n = 3
[3] = test system: B16F10 tumor-bearing C57BL/6 mice; test: Biodistribution of ^177Lu-DOTA-PEG4-LLP2A; type: in vivo, mouse; conditions: 4 h postinjection, i.v.
Summary of the method: (§2)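 B16F10 cells (10⁶ in PBS) were implanted s.c. in the right shoulder of 6–8-week-old C57BL/6 mice. ¹⁷⁷Lu conjugate (3.6 MBq, 90 ng) was given i.v., n = 5 per group. Animals were killed at 4, 24, 48, 72 and 96 h. Blood, organs, muscle, bone and tumor were weighed and γ-counted. Values are decay-corrected %ID/g against an injected-dose standard, shown as tumor/blood and tumor/muscle ratios, mean ± SD.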

[4] = Biodistribution of ^177Lu-DOTA-PEG4-LLP2A; type: in vivo, mouse; conditions: C57BL/6, mouse, iv, 3.6 MBq, total radioactivity
Summary of the method: as §2

Q: With Cc1ccccc1NC(=O)Nc1ccc(CC(=O)N[C@@H](CCCCNC(=O)/C=C/c2cccnc2)C(=O)N[C@@H](CCCC(=O)O)C(=O)NC2(C(=O)NCCOCCOCCOCCOCCC(=O)N[C@@H](CCCCNC(=O)CN3CCN(CC(=O)O)CCN(CC(=O)O)CCN(CC(=O)O)CC3)C(N)=O)CCCCC2)cc1 [^68Ga-DOTA-PEG4-LLP2A, metal not drawn] ({NH(2-Me-phenyl)-CO}-[X1]K(Acryloyl(3-(3-pyridyl),E))[Aad][Ac6c][PEG4]K(DOTA)-NH2; N-terminus and C-terminus assumed) as the compound, how does the “fold higher affinity than the ^177Lu-labeled conjugate” value (VLA-4 (integrin α4β1)) read?
A: 3 fold

Q: What about the “uptake in blocking study” value [1] of the same compound?
A: reduction of uptake

Q: What about the tissue uptake at 1 h ([2]; bone marrow) of the same compound?
A: 3.2 ± 0.7 %ID/g

Q: What about the tissue uptake at 1 h ([2]; kidneys) of the same compound?
A: 3.7 ± 0.9 %ID/g

Q: And the tissue uptake at 1 h ([2]; liver)?
A: 1.9 ± 0.4 %ID/g

Q: What about the tissue uptake at 1 h ([2]; spleen) of the same compound?
A: 5.4 ± 1.7 %ID/g

Q: And the tissue uptake at 1 h ([2]; thymus)?
A: 4.6 ± 0.5 %ID/g

Q: What about the tissue uptake at 1 h ([2]; tumor) of the same compound?
A: 9.1 ± 0.9 %ID/g

Q: What about the tissue to tissue ratio at 1 h ([2]; tumor/blood) of the same compound?
A: 5.8 ± 1.5

Q: What about the tissue to tissue ratio at 1 h ([2]; tumor/muscle) of the same compound?
A: 9.7 ± 1.5

Q: With Cc1ccccc1NC(=O)Nc1ccc(CC(=O)N[C@@H](CCCCNC(=O)/C=C/c2cccnc2)C(=O)N[C@@H](CCCC(=O)O)C(=O)NC2(C(=O)NCCOCCOCCOCCOCCC(=O)N[C@@H](CCCCNC(=O)CN3CCN(CC(=O)O)CCN(CC(=O)O)CCN(CC(=O)O)CC3)C(N)=O)CCCCC2)cc1 [^177Lu-DOTA-PEG4-LLP2A, metal not drawn] ({NH(2-Me-phenyl)-CO}-[X1]K(Acryloyl(3-(3-pyridyl),E))[Aad][Ac6c][PEG4]K(DOTA)-NH2; N-terminus and C-terminus assumed) as the compound, how does the Internalized agent (B16F10 cells; 30 min (maximum uptake)) read?
A: 341 ± 110 fmol/mg

Q: What about the Internalized agent (B16F10 cells; 2 h) of the same compound?
A: 343 ± 53 fmol/mg

Q: And the Internalized agent (B16F10 cells; 4 h)?
A: 303 ± 41 fmol/mg

Q: And the “time to internalization post addition” value (B16F10 cells; internalized rapidly)?
A: < 15 min

Q: And the tumor uptake ([3]; 3.6 MBq, 90 ng, n = 5, mean ± SD)?
A: 31.3 ± 7.8 % ID/g

Q: What about the “uptake in the muscle, heart, and blood” value ([3]; n = 5) of the same compound?
A: minimal uptake

Q: What about the tissue uptake at 4 h ([4]; bone (likely bone marrow)) of the same compound?
A: 10.1 ± 3.5 %ID/g

Q: What about the tissue uptake at 24 h ([4]; bone) of the same compound?
A: 4.1 ± 0.4 %ID/g

Q: And the tissue uptake at 48 h ([4]; bone)?
A: 2.7 ± 0.6 %ID/g

Q: What about the tissue uptake at 72 h ([4]; bone) of the same compound?
A: 2.2 ± 0.5 %ID/g

Q: What about the tissue uptake at 96 h ([4]; bone) of the same compound?
A: 1.6 ± 0.6 %ID/g

Q: What about the tissue uptake at 24 h ([4]; kidney) of the same compound?
A: 2.4 ± 0.3 %ID/g

Q: What about the tissue uptake at 4 h ([4]; kidneys) of the same compound?
A: 6.5 ± 1.5 %ID/g

Q: What about the tissue uptake at 4 h ([4]; liver) of the same compound?
A: 2.8 ± 0.4 %ID/g

Q: What about the tissue uptake at 24 h ([4]; liver) of the same compound?
A: 1 ± 0.1 %ID/g

Q: And the tissue uptake at 4 h ([4]; lungs)?
A: 5.9 ± 0.8 %ID/g

Q: What about the tissue uptake at 4 h ([4]; spleen) of the same compound?
A: 27.1 ± 3.1 %ID/g

Q: And the tissue uptake at 24 h ([4]; spleen)?
A: 10.1 ± 4.1 %ID/g

Q: What about the tissue uptake at 48 h ([4]; spleen) of the same compound?
A: 7.4 ± 1.4 %ID/g

Q: And the tissue uptake at 72 h ([4]; spleen)?
A: 4.7 ± 1.5 %ID/g

Q: And the tissue uptake at 96 h ([4]; spleen)?
A: 3.7 ± 1.1 %ID/g

Q: What about the tissue uptake at 4 h ([4]; thymus) of the same compound?
A: 9.7 ± 1.7 %ID/g

Q: What about the tissue uptake at 24 h ([4]; thymus) of the same compound?
A: 5.6 ± 0.9 %ID/g

Q: What about the tissue uptake at 48 h ([4]; thymus) of the same compound?
A: 4.1 ± 0.2 %ID/g

Q: What about the tissue uptake at 72 h ([4]; thymus) of the same compound?
A: 2.7 ± 0.5 %ID/g

Q: And the tissue uptake at 96 h ([4]; thymus)?
A: 1.7 ± 0.2 %ID/g

Q: What about the tissue uptake at 4 h ([4]; tumor) of the same compound?
A: 31.5 ± 7.8 %ID/g

Q: And the tissue uptake at 24 h ([4]; tumor)?
A: 5.4 ± 1.5 %ID/g

Q: And the tissue uptake at 48 h ([4]; tumor)?
A: 1.7 ± 0.4 %ID/g

Q: And the tissue uptake at 72 h ([4]; tumor)?
A: 0.9 ± 0.4 %ID/g

Q: And the tissue uptake at 96 h ([4]; tumor)?
A: 0.4 ± 0.07 %ID/g

Q: And the tissue to tissue ratio at 4 h ([4]; tumor/blood)?
A: 36 ± 10

Q: And the tissue to tissue ratio at 24 h ([4]; tumor/blood)?
A: 186 ± 26

Q: What about the tissue to tissue ratio at 48 h ([4]; tumor/blood) of the same compound?
A: 61 ± 13

Q: What about the tissue to tissue ratio at 72 h ([4]; tumor/blood) of the same compound?
A: 35 ± 37

Q: And the tissue to tissue ratio at 96 h ([4]; tumor/blood)?
A: 25 ± 16

Q: What about the tissue to tissue ratio at 4 h ([4]; tumor/muscle) of the same compound?
A: 21 ± 7

Q: And the tissue to tissue ratio at 24 h ([4]; tumor/muscle)?
A: 18 ± 3

Q: What about the tissue to tissue ratio at 48 h ([4]; tumor/muscle) of the same compound?
A: 9 ± 1

Q: And the tissue to tissue ratio at 72 h ([4]; tumor/muscle)?
A: 6 ± 3

Q: And the tissue to tissue ratio at 96 h ([4]; tumor/muscle)?
A: 3 ± 0.4
